Data from ChEMBL document CHEMBL4118256, “Second Generation of Mannich Base-Type Derivatives with in Vivo Activity against Trypanosoma cruzi” (J Med Chem, 2018).
The source made the active and inactive calls. The calls are words filed in the database; no cut-off is given here.

Experiments:
[1] = test system: Mus musculus; test: (§1) Hepatotoxicity in Balb/c mouse infected with Trypanosoma cruzi MHOM/Pe/2011/Arequipa DTU 5 trypamastigotes assessed as decrease in alkaline phosphatase level at […], po once daily for 5 consecutive days starting from day 75 post infection measured on day 81 post infection by biochemical analysis relative to control; format: toxicity, organism-based; design: scale not given: the % may be the effect or the level left; conditions: in vivo
In short: (§2)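 Serum clinical chemistry in Arequipa-infected female BALB/c mice. Oral 20 mg·kg-1 per day for 5 days, started day 10 or day 75 pi. Samples taken at day 16 pi or day 81 pi, and on necropsy day. Markers: CK-MB and LDH (U/L), AST, ALT and alkaline phosphatase (U/L), total bilirubin. Results scored relative to infected untreated controls; uninfected reference n = 15.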

[2] = test system: Trypanosoma cruzi; test: (§3) Antitrypanosomal activity against Trypanosoma cruzi MHOM/Pe/2011/Arequipa DTU 5 trypamastigotes infected in Balb/c mouse assessed as reduction in parasitaemia reactivation in bone marrow tissue at 100 mg/kg, po pretreated once daily for 5 consecutive days starting from day 75 post infection followed by cyclophosphamide-induced immunosuppression on day 100 post infection every 4 days for a maximum of 3 doses measured on day 127 post infection by PCR method; format: functional; design: scale not given: the % may be the effect or the level left
In short: (§4)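 Necropsy on day 127 pi after oral treatment and cyclophosphamide immunosuppression. Tissue DNA was amplified by PCR targeting the ~300 bp T. cruzi SOD gene, 200 nM each primer, 30 cycles with 55.5 °C annealing. Products run on 2 % agarose; positive organs counted out of six mice.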

[3] = test system: Trypanosoma cruzi; test: as §3, with “spleen” for “bone marrow”; format: functional; design: scale not given: the % may be the effect or the level left
[4] = test system: Trypanosoma cruzi; test: as §3, with “adipose” for “bone marrow”, “10” for “75”; format: functional; design: scale not given: the % may be the effect or the level left; conditions: pooled result: one value given for 9 cell lines, strains, targets or settings; in short: as §4
[5] = test system: Mus musculus; test: (§5) Nephrotoxicity in Balb/c mouse infected with Trypanosoma cruzi MHOM/Pe/2011/Arequipa DTU 5 trypamastigotes assessed as change in urea level in serum at 100 mg/kg, po once daily for 5 consecutive days starting from day 75 post infection measured on day 127 post infection by biochemical analysis relative to control; format: toxicity, organism-based; conditions: in vivo
[6] = test system: Mus musculus; test: as §5, with “Cardiotoxicity” for “Nephrotoxicity”, “decrease” for “change”, “ratio of creatine kinase” for “urea level”, “muscle to brain” for “serum”; format: toxicity, organism-based; design: scale not given: the % may be the effect or the level left; conditions: in vivo
[7] = test system: Trypanosoma cruzi; test: Antitrypanosomal activity against Trypanosoma cruzi MHOM/Pe/2011/Arequipa DTU 5 trypamastigotes infected in Balb/c mouse assessed as reduction in parasitaemia level at 20 mg/kg, po once daily for 5 consecutive days starting from day 10 post infection measured on day 47 post infection by Neubauer chamber method; format: functional, organism-based
In short: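 Six female BALB/c mice per group, infected i.p. with 5 x 10^5 Arequipa bloodstream trypomastigotes in PBS. Oral dosing once daily for 5 days from day 10 pi, 20 mg·kg-1 per day in aqueous 5 % DMSO/0.5 % HPMC, vehicle to controls. Blood trypomastigotes counted in a Neubauer chamber (parasites·mL-1); means ± SD.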

[8] = test system: Trypanosoma cruzi; test: Antitrypanosomal activity against Trypanosoma cruzi MHOM/Pe/2011/Arequipa DTU 5 trypamastigotes infected in Balb/c mouse assessed as reduction in Ig-G level in serum at 20 mg/kg, po once daily for 5 consecutive days starting from day 10 post infection measured on day 16 post infection by ELISA; format: functional, organism-based
In short: (§6)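 Female BALB/c mice (8-10 weeks, 20-25 g), six per group, infected i.p. with 5 x 10^5 Arequipa bloodstream trypomastigotes. Compound was given orally once daily for 5 days from day 10 or day 75 pi, at 20 mg·kg-1 per day in 5 % DMSO/0.5 % HPMC. Anti-T. cruzi IgG in serum was measured by ELISA with Fe-SOD antigen, read as OD 490 nm.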

[9] = test system: Trypanosoma cruzi; test: as §3, with “in Ig-G level” for “in parasitaemia reactivation”, “in serum” for “in bone marrow tissue”, “at 20” for “at 100”, “day 10” for “day 75”, “by ELISA” for “by PCR method”; format: functional, organism-based; in short: as §6
[10] = test system: Trypanosoma cruzi; test: Antitrypanosomal activity against Trypanosoma cruzi MHOM/Pe/2011/Arequipa DTU 5 trypamastigotes infected in Balb/c mouse assessed as reduction in Ig-G level in serum at 20 mg/kg, po once daily for 5 consecutive days starting from day 75 post infection measured on day 81 post infection by ELISA; format: functional, organism-based; in short: as §6
[11] = test system: Trypanosoma cruzi; test: Antitrypanosomal activity against Trypanosoma cruzi MHOM/Pe/2011/Arequipa DTU 5 trypamastigotes infected in Balb/c mouse assessed as reduction in splenomegaly at 20 mg/kg, po once daily for 5 consecutive days starting from day 10 post infection measured on day 127 post infection relative to control; format: functional, organism-based
[12] = test system: Mus musculus; test: as §5, with “Cardiotoxicity” for “Nephrotoxicity”, “ratio of creatine kinase” for “urea level”, “muscle to brain” for “serum”, “20” for “100”, “10” for “75”, “16” for “127”; format: toxicity, organism-based; conditions: in vivo; in short: as §2
[13] = test system: Mus musculus; test: (§7) Cardiotoxicity in Balb/c mouse infected with Trypanosoma cruzi MHOM/Pe/2011/Arequipa DTU 5 trypamastigotes assessed as decrease in serum LDH level at 20 mg/kg, po once daily for 5 consecutive days starting from day 75 post infection measured on day 81 post infection by biochemical analysis relative to control; format: toxicity, organism-based; design: scale not given: the % may be the effect or the level left; conditions: in vivo; in short: as §2
[14] = test system: Mus musculus; test: (§8) Hepatotoxicity in Balb/c mouse infected with Trypanosoma cruzi MHOM/Pe/2011/Arequipa DTU 5 trypamastigotes assessed as increase in ratio of serum ALT to GPT level at 20 mg/kg, po once daily for 5 consecutive days starting from day 10 post infection measured on day 16 post infection by biochemical analysis relative to control; format: toxicity, organism-based; conditions: in vivo
[15] = test system: Mus musculus; test: as §8, with “75” for “10”, “81” for “16”; format: toxicity, organism-based; conditions: in vivo
[16] = test system: Mus musculus; test: as §7, with “Hepatotoxicity” for “Cardiotoxicity”, “increase” for “decrease”, “total bilirubin” for “serum LDH”; format: toxicity, organism-based; conditions: in vivo
[17] = test system: Mus musculus; test: Hepatotoxicity in Balb/c mouse infected with Trypanosoma cruzi MHOM/Pe/2011/Arequipa DTU 5 trypamastigotes assessed as change in alkaline phosphatase level at 20 mg/kg, po once daily for 5 consecutive days starting from day 10 post infection measured on day 127 post infection by biochemical analysis relative to control; format: toxicity, organism-based; conditions: in vivo; in short: as §2
[18] = test system: Mus musculus; test: as §5, with “decrease” for “change”; format: toxicity, organism-based; design: scale not given: the % may be the effect or the level left; conditions: in vivo
[19] = test system: Mus musculus; test: as §7, with “change” for “decrease”, “[…],” for “20 mg/kg,”; format: toxicity, organism-based; conditions: in vivo; in short: as §2
[20] = test system: Mus musculus; test: as §8, with “serum AST” for “serum ALT”, “to GOT” for “to GPT”, “at […]” for “at 20”, “day 127” for “day 16”; format: toxicity, organism-based; conditions: in vivo
[21] = test system: Mus musculus; test: as §8, with “serum AST” for “serum ALT”, “to GOT” for “to GPT”, “at […]” for “at 20”, “day 75” for “day 10”, “day 81” for “day 16”; format: toxicity, organism-based; conditions: in vivo
[22] = test system: Mus musculus; test: as §8, with “at […]” for “at 20”, “day 75” for “day 10”, “day 81” for “day 16”; format: toxicity, organism-based; conditions: in vivo
[23] = test system: Mus musculus; test: as §8, with “at […]” for “at 20”, “day 75” for “day 10”, “day 127” for “day 16”; format: toxicity, organism-based; conditions: in vivo
[24] = test system: Mus musculus; test: as §1, with “change” for “decrease”, “total bilirubin” for “alkaline phosphatase”; format: toxicity, organism-based; conditions: in vivo; in short: as §2
[25] = test system: Mus musculus; test: Hepatotoxicity in Balb/c mouse infected with Trypanosoma cruzi MHOM/Pe/2011/Arequipa DTU 5 trypamastigotes assessed as increase in alkaline phosphatase level at […], po once daily for 5 consecutive days starting from day 75 post infection measured on day 81 post infection by biochemical analysis relative to control; format: toxicity, organism-based; conditions: in vivo

COc1ccc(C(=O)CCN2CCN(c3ccc(F)cc3)CC2)cc1
Activity [1]: <= 10%

COc1ccc(C(=O)CCN2CCN(c3ccc(Cl)cc3)CC2)cc1
Activity [2]: 78%
Activity [3]: 78%
Activity [4]: 89%
Activity [5]: < 10%
Activity [6]: <= 10%

O=C(Cn1ccnc1[N+](=O)[O-])NCc1ccccc1 [BENZNIDAZOLE]
Activity [7]: inactive
Activity [8]: Active
Activity [9]: Active
Activity [10]: inactive
Activity [11]: Active
Activity [12]: < 10%
Activity [13]: <= 30%
Activity [14]: > 40%
Activity [15]: <= 20%
Activity [16]: <= 30%
Activity [17]: < 10%

COc1ccc(C(=O)CCN2CCN(c3ccc([N+](=O)[O-])cc3)CC2)cc1
Activity [18]: <= 10%
Activity [19]: < 10%
Activity [20]: <= 30%
Activity [21]: <= 30%
Activity [22]: <= 30%
Activity [23]: <= 10%
Activity [24]: < 10%
Activity [25]: <= 10%
